Test results as given in ChEMBL document CHEMBL1147076, “Antitumor activity of MLN8054, an orally active small-molecule inhibitor of Aurora A kinase” (Proc Natl Acad Sci U S A, 2007).
Active and inactive are the calls of the source. The calls are words filed in the database; no cut-off is given here.

Key:
[1] = target: Tyrosine-protein kinase Fes/Fps (Homo sapiens) (UniProt P07332); experiment: Activity of human Fes kinase at 1 uM
Procedure, shortened: (§1)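 Single-point kinase profiling: each kinase in a 226-kinase panel tested with compound at 1 μM and ATP at 10 μM in every assay, run by an external screening service.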

[2] = target: Inhibitor of nuclear factor kappa-B kinase subunit alpha (Homo sapiens) (UniProt O15111); experiment: Activity of human IKKalpha kinase at 1 uM; procedure, shortened: as §1
[3] = target: Tyrosine-protein kinase JAK2 (Homo sapiens) (UniProt O60674); experiment: Activity of human JAK2 kinase at 1 uM
[4] = target: Serine/threonine-protein kinase 10 (Homo sapiens) (UniProt O94804); experiment: Activity of human LOK kinase at 1 uM
[5] = target: Tyrosine-protein kinase Lyn (Homo sapiens) (UniProt P07948); experiment: Activity of human Lyn kinase at 1 uM; procedure, shortened: as §1
[6] = target: Tyrosine-protein kinase Lyn (Mus musculus) (UniProt P25911); experiment: Activity of mouse Lyn kinase at 1 uM
Procedure, shortened: (§2)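 Single-point screen in a 226-kinase panel run by an outside service. Test compound at 1 μM with ATP at 10 μM in every assay. Other assay conditions are not given.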

[7] = target: Dual specificity mitogen-activated protein kinase kinase 1 (Homo sapiens) (UniProt Q02750); experiment: Activity of human MEK1 kinase at 1 uM
[8] = target: Dual specificity mitogen-activated protein kinase kinase 4 (Mus musculus) (UniProt P47809); experiment: Activity of mouse MKK4 kinase at 1 uM; procedure, shortened: as §2
[9] = target: Myosin light chain kinase, smooth muscle (Homo sapiens) (UniProt Q15746); experiment: Activity of human MLCK kinase at 1 uM
[10] = target: Serine/threonine-protein kinase 24 (Homo sapiens) (UniProt Q9Y6E0); experiment: Activity of human MST3 kinase at 1 uM
[11] = target: Serine/threonine-protein kinase Nek2 (Homo sapiens) (UniProt P51955); experiment: Activity of human NEK2 kinase at 1 uM
[12] = target: Phosphatidylinositol 4,5-bisphosphate 3-kinase catalytic subunit gamma isoform (Homo sapiens) (UniProt P48736); experiment: Activity of human PI 3-kinase gamma at 1 uM; procedure, shortened: as §1
Homo sapiens [13] = organism: Homo sapiens; experiment: Activity of human PKA kinase at 1 uM; procedure, shortened: as §2
[14] = target: Protein kinase C delta type (Homo sapiens) (UniProt Q05655); experiment: Activity of human PKCdelta kinase at 1 uM; procedure, shortened: as §1
[15] = target: Protein kinase C eta type (Homo sapiens) (UniProt P24723); experiment: Activity of human PKCeta kinase at 1 uM; procedure, shortened: as §2
[16] = target: Rho-associated protein kinase 2 (Rattus norvegicus) (UniProt Q62868); experiment: Activity of rat ROCK2 kinase at 1 uM; procedure, shortened: as §2
[17] = target: Tyrosine-protein kinase receptor TYRO3 (Homo sapiens) (UniProt Q06418); experiment: Activity of human Rse kinase at 1 uM
Procedure, shortened: (§3)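 Single-concentration screen across a 226-kinase panel run by an outside provider; test compound at 1 μM with 10 μM ATP in every assay. Other conditions not detailed.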

[18] = target: Mitogen-activated protein kinase 14 (Homo sapiens) (UniProt Q16539); experiment: Activity of human SAPK2a kinase at 1 uM; procedure, shortened: as §3
[19] = tested on: Mitogen-activated protein kinase 14 (Homo sapiens), Q16539 [T106M]; experiment: Activity of human SAPK2a T106M mutant kinase at 1 uM; procedure, shortened: as §3
[20] = target: Serine/threonine-protein kinase Sgk1 (Homo sapiens) (UniProt O00141); experiment: Activity of human SGK kinase at 1 uM; procedure, shortened: as §2
[21] = target: Tyrosine-protein kinase SYK (Homo sapiens) (UniProt P43405); experiment: Activity of human Syk kinase at 1 uM; procedure, shortened: as §2
[22] = Plasma concentration in human HCT116 cells xenografted in mouse at 30 mg/kg, po after 24 hrs; assay type: ADME, organism-based, HCT-116; parameters: dose 30 mg/kg, route oral
[23] = target: Tyrosine-protein kinase CSK (Homo sapiens) (UniProt P41240); experiment: Activity of human CSK kinase at 1 uM; procedure, shortened: as §1
[24] = target: Serine/threonine-protein kinase DCLK2 (Homo sapiens) (UniProt Q8N568); experiment: Activity of human DCAMKL2 kinase at 1 uM; procedure, shortened: as §1
[25] = target: Eukaryotic elongation factor 2 kinase (Homo sapiens) (UniProt O00418); experiment: Activity of human eEF-2K kinase at 1 uM; procedure, shortened: as §3
[26] = target: Ephrin type-A receptor 4 (Homo sapiens) (UniProt P54764); experiment: Activity of human EphA4 kinase at 1 uM
[27] = Inhibition of PKA by radioactive flashplate assay
Homo sapiens [28] = organism: Homo sapiens; experiment: Activity of human CaMK1 kinase at 1 uM
[29] = target: Calcium/calmodulin-dependent protein kinase type II subunit gamma (Homo sapiens) (UniProt Q13555); experiment: Activity of human CaMK2gamma kinase at 1 uM; procedure, shortened: as §1
[30] = target: Casein kinase I homolog 1 (Saccharomyces cerevisiae S288c) (UniProt P23291); experiment: Activity of Saccharomyces cerevisiae CK1 kinase at 1 uM
PC-3 [31] = experiment: Induction of apoptosis in human PC3 cells assessed as PARP cleavage at 4 uM after 24 hrs by Western blot method; assay type: functional, cell-based
SW480 = experiment: Antiproliferative activity against human SW480 cells after 96 hrs by BrdU cell proliferation ELISA; assay type: functional, cell-based; settings: SW480, 96 h
Procedure, shortened: (§4)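 BrdU incorporation proliferation assay on cultured human tumor lines; IC50 values derived from growth inhibition.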

MCF7 = experiment: Antiproliferative activity against human MCF7 cells after 96 hrs by BrdU cell proliferation ELISA; assay type: functional, cell-based; settings: MCF7, 96 h; procedure, shortened: as §4
MDA-MB-231 = experiment: Antiproliferative activity against human MDAMB231 cells after 96 hrs by BrdU cell proliferation ELISA; assay type: functional, cell-based; settings: MDA-MB-231, 96 h; procedure, shortened: as §4
Mus musculus = experiment: Toxicity in human HCT116 cells xenografted into athymic nude NCR nu/nu mouse assessed as decrease in body weight at 30 mg/kg, QD after 21 days; assay type: organism-based, HCT-116; parameters: dose 30 mg/kg; scale not given: the % may be the effect or the level left; settings: in vivo, 504 h
Procedure, shortened: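 Female athymic nude NCR nu/nu mice were given HCT-116 cells (1 × 10^6) s.c. in the right flank. Drug in 10% hydroxypropyl-β-cyclodextrin/5% sodium bicarbonate was given orally (QD or BID) for 21 days. Body weight loss was recorded at the end of treatment, and neutrophil counts were also followed for the BID regimen.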

[32] = Inhibition of Abl kinase at 1 uM
PC-3 [33] = experiment: Cell cycle arrest in human PC3 cells by accumulation at G2/M phase at 1 uM after 48 hrs by flow cytometry relative to control; assay type: functional
Procedure, shortened: (§5)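 DNA content profiles by flow cytometry of PC-3 prostate tumor cells exposed to drug diluted in DMSO for 24 or 48 h. Phase distribution was compared with DMSO-treated control cells.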

PC-3 [34] = experiment: Cell cycle arrest in human PC3 cells by accumulation at G1 phase at 1 uM after 24 hrs by flow cytometry relative to control; assay type: functional
PC-3 [35] = experiment: Cell cycle arrest in human PC3 cells by accumulation at S phase at 1 uM after 24 hrs by flow cytometry relative to control; assay type: functional; procedure, shortened: as §5
PC-3 [36] = experiment: Cell cycle arrest in human PC3 cells by accumulation at >4N phase at 4 uM after 24 hrs by flow cytometry relative to control; assay type: functional
PC-3 [37] = experiment: Cell cycle arrest in human PC3 cells by accumulation at >4N phase at 4 uM after 48 hrs by flow cytometry relative to control; assay type: functional

Sequence of Protein kinase C eta type (Homo sapiens) (P24723 whole entry): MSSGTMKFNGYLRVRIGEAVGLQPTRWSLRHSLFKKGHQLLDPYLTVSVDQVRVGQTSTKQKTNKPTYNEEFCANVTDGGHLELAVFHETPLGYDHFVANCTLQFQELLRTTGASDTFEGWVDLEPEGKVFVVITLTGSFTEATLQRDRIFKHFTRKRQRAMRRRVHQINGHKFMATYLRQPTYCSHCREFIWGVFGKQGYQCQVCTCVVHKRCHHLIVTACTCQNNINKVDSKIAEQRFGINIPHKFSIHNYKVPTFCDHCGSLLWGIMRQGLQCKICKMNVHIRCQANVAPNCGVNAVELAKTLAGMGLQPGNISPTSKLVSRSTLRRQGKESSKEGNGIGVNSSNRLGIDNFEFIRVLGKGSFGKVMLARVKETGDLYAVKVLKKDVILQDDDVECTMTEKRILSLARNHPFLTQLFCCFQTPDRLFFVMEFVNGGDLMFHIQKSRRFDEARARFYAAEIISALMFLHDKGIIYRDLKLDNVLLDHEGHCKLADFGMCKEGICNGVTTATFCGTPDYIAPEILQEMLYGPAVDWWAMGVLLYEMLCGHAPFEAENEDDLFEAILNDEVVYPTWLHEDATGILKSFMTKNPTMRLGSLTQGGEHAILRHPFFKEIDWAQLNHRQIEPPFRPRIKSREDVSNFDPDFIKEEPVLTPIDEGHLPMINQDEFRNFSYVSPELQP
Sequence of Dual specificity mitogen-activated protein kinase kinase 1 (Homo sapiens) (Q02750 whole entry): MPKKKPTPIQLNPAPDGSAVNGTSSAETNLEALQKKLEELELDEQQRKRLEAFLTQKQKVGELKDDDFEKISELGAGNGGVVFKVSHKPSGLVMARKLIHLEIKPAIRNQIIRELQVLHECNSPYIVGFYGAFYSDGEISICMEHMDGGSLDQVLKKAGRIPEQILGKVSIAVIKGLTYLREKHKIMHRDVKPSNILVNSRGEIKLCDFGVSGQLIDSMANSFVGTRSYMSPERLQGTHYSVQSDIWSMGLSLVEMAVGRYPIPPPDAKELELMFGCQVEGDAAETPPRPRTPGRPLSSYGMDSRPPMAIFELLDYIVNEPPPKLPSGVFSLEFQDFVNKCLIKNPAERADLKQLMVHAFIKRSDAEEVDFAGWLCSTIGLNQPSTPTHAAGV
Sequence of Tyrosine-protein kinase receptor TYRO3 (Homo sapiens) (Q06418 whole entry): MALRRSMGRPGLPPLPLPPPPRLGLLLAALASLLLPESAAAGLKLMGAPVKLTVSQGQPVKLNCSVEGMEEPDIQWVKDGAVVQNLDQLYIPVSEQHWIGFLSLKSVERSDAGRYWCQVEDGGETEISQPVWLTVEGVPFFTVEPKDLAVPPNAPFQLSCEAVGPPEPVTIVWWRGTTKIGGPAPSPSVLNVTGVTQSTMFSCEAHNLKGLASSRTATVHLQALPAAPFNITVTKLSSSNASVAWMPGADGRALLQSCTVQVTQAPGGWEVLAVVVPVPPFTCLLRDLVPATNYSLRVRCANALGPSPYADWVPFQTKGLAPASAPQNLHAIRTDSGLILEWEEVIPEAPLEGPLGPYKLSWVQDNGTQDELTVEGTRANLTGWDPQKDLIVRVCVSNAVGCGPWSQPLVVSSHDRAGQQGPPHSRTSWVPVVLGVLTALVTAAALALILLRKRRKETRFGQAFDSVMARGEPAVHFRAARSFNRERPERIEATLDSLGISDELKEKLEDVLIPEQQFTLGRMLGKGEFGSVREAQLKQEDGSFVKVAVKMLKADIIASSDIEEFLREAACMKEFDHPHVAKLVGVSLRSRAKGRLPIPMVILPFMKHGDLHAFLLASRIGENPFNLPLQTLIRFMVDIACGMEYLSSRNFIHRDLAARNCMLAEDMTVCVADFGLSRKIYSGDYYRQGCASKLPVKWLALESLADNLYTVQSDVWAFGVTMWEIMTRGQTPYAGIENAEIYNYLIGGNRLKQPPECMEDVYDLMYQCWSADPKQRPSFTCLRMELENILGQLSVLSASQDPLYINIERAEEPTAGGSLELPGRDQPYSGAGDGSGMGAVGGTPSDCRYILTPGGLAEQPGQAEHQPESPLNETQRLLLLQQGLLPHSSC
Sequence of Phosphatidylinositol 4,5-bisphosphate 3-kinase catalytic subunit gamma isoform (Homo sapiens) (P48736 whole entry, looked up, canonical isoform): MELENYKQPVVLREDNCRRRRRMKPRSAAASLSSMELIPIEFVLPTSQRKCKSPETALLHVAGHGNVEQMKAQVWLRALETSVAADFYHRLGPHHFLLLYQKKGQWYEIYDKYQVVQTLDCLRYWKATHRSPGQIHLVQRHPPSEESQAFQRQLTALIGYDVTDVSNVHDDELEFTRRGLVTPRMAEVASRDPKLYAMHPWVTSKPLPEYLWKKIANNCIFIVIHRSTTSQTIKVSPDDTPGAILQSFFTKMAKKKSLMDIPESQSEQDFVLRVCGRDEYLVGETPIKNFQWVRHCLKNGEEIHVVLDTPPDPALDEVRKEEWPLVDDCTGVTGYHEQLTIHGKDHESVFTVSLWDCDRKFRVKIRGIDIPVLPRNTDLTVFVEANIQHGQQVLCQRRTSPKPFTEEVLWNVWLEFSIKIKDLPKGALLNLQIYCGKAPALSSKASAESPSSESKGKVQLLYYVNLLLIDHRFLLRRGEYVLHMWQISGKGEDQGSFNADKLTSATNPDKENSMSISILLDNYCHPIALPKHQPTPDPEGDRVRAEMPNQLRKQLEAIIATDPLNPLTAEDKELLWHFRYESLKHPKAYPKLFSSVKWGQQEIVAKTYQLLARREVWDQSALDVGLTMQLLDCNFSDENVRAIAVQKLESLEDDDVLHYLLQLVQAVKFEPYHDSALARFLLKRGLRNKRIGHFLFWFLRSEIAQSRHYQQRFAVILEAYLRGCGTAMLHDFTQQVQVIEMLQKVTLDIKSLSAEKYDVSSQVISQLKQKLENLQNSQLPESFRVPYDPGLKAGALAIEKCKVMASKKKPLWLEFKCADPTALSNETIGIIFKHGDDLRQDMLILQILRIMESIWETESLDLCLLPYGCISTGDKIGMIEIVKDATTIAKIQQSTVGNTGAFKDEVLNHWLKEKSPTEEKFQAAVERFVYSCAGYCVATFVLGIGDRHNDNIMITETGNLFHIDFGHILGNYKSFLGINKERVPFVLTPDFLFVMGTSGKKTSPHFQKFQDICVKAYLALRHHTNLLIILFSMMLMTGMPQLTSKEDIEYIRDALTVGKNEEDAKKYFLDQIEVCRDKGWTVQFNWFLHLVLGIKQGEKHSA
Sequence of Serine/threonine-protein kinase 10 (Homo sapiens) (O94804 whole entry, looked up): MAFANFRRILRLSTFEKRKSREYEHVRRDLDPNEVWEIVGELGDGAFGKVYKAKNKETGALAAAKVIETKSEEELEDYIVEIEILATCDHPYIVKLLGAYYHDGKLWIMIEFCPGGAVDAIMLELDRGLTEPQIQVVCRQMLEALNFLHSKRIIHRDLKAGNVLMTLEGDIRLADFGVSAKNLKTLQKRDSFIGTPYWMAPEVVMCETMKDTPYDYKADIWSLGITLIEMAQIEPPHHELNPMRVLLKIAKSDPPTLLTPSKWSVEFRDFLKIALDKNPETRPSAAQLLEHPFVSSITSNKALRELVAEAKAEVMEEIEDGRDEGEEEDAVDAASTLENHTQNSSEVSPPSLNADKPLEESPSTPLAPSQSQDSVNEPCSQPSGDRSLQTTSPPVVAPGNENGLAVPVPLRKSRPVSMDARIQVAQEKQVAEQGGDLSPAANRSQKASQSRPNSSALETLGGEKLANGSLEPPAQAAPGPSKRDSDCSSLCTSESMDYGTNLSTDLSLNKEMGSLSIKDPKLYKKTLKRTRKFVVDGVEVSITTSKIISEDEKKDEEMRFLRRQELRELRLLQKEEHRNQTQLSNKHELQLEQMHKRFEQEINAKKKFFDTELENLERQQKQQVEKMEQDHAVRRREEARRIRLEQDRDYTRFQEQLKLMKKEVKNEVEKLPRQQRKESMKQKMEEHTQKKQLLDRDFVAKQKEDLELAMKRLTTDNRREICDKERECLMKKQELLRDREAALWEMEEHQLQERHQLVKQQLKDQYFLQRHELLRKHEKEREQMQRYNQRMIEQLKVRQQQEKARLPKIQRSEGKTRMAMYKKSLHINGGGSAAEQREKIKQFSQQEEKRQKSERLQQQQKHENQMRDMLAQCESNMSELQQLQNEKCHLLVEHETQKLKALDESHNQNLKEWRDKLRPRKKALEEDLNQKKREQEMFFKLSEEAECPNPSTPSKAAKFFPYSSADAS
Sequence of Tyrosine-protein kinase Lyn (Homo sapiens) (P07948 2-512 limits assumed): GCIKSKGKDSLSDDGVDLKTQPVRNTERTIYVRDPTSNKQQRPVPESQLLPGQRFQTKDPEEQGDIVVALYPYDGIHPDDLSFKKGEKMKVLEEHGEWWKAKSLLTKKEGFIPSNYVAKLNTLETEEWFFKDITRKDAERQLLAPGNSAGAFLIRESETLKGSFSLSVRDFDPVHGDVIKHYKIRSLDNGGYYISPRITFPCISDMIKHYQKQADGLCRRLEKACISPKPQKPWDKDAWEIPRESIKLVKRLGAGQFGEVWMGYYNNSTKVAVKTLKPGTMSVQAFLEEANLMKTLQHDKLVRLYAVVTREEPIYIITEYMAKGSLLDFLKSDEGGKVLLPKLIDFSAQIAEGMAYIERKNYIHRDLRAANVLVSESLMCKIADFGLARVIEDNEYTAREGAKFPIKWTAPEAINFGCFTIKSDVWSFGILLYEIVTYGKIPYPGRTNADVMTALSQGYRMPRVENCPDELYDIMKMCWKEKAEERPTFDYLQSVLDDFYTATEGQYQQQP
Sequence of Mitogen-activated protein kinase 14 (Homo sapiens) (Q16539 whole entry): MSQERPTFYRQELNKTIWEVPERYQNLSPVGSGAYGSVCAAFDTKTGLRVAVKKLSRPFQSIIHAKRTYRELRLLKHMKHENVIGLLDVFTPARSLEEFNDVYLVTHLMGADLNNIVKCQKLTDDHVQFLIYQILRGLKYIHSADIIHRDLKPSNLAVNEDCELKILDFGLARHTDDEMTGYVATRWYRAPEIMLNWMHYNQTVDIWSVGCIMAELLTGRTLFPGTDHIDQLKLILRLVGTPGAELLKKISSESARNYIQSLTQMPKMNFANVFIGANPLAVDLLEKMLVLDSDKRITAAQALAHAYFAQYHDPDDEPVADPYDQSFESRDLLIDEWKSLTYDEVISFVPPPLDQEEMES
Sequence of Mitogen-activated protein kinase 14 (Homo sapiens), Q16539 [T106M] (Q16539 whole entry T106M): as the sequence (Q16539 whole entry) above, with T106M counted along it

O=C(O)c1ccc(Nc2ncc3c(n2)-c2ccc(Cl)cc2C(c2c(F)cccc2F)=NC3)cc1 [MLN-8054]
Activity [1]: 133% | Activity [2]: 114% | Activity [3]: 92% | Activity [4]: 95% | Activity [5]: 46% | Activity [6]: 52% | Activity [7]: 110% | Activity [8]: 120% | Activity [9]: 95% | Activity [10]: 107% | Activity [11]: 110% | Activity [12]: 106% | Activity (Homo sapiens [13]): 100% | Activity [14]: 109% | Activity [15]: 120% | Activity [16]: 92% | Activity [17]: 56% | Activity [18]: 105% | Activity [19]: 130% | Activity [20]: 99% | Activity [21]: 99% | concentration at 24 h [22]: 400 nM | Activity [23]: 105% | Activity [24]: 103% | Activity [25]: 123% | Activity [26]: 90% | IC50 [27]: 19 µM | Activity (Homo sapiens [28]): 98% | Activity [29]: 112% | Activity [30]: 115% | Activity (PC-3 [31]): Active | IC50 (SW480): 860 nM | IC50 (MCF7): 670 nM | IC50 (MDA-MB-231): 740 nM | Activity (Mus musculus): < 2% | inhibition [32]: 76% | Activity (PC-3 [33]): 59.8% | Activity (PC-3 [34]): 36.1% | Activity (PC-3 [35]): 14.9% | Activity (PC-3 [36]): 5% | Activity (PC-3 [37]): 21.4%
